In assay [1] the test system is A549. The experiment in a line: Cytotoxicity against human A549 cells by SRB assay. It is filed as functional, cell-based. In outline: (§1)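 Panel of four human tumour lines: A549 (lung), SKOV-3 (ovarian), SK-MEL-2 (melanoma) and HCT 15 (colon). Each was exposed to compound in vitro, and cytotoxicity was read out by sulforhodamine B (SRB) staining.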
On the technique in general: Sulforhodamine B stains cellular protein and so reports cell mass.

Assay [2] is described as follows: Cytotoxicity against human OV3 cells by SRB assay. It is filed as functional, cell-based. In outline:
as §1

In assay [3] the test system is SK-MEL-2. The experiment in a line: Cytotoxicity against human SK-MEL-2 cells by SRB assay. The assay is classed as functional, cell-based. In outline: as §1
Assay [4] concerns HCT-15. Kind of assay: Cytotoxicity against human HCT15 cells by SRB assay. It is filed as functional, cell-based. In outline: as §1
Assay [5] deals with T1, DNA topoisomerase 1 (Homo sapiens) (UniProt P11387).
T1 sequence (whole entry): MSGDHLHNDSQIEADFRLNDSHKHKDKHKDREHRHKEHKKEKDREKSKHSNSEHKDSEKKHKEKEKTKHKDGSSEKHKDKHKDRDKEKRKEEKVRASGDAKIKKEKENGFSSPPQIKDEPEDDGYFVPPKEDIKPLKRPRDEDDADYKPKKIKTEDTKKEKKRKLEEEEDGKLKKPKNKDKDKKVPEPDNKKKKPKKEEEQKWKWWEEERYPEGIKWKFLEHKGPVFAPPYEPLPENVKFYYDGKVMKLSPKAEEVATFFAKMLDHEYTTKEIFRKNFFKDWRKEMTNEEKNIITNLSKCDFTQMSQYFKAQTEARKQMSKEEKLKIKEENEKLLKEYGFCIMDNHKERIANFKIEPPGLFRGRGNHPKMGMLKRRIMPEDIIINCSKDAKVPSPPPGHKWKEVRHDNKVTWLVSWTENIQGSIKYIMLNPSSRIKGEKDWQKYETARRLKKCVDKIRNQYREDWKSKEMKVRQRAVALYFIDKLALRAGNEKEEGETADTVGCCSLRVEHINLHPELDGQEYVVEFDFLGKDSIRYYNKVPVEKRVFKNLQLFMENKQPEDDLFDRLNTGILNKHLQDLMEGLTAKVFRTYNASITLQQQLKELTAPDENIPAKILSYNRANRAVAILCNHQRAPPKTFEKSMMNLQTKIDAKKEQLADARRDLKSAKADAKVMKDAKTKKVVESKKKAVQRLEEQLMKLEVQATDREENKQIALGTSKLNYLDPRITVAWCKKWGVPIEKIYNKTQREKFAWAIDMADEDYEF
Kind of assay: Inhibition of topoisomerase 1 by supercoiled DNA unwinding method relative to camptothecin. It is filed as functional.

Experimental findings from ChEMBL document CHEMBL1140462, “Convenient synthesis of indeno[1,2-c]isoquinolines as constrained forms of 3-arylisoquinolines and docking study of a topoisomerase I inhibitor into DNA-topoisomerase I complex” (Bioorg Med Chem Lett, 2007) are described below.

pIC50: −log10 of the molar value. The source made the active and inactive calls. The rule behind the calls is not given here.

For the compound `Cc1ccc2c(=O)n(C)c3c(c2c1)C(OCC(C)C)c1ccccc1-3` (stereo not drawn), the pIC50 (in general, −log10 of the IC50, conventionally taken in molar units) in assay [1] is 4.55; in assay [2], 4.42; in assay [3] it was 4.98; in assay [4], 4.56.

On to `COC1c2ccccc2-c2c1c1cc(C)ccc1c(=O)n2C` (stereo not drawn), for which the negative-log IC50 (pIC50) in assay [1] is 3.88; in assay [2] it was 4.22; in assay [3] it was 4.15; in assay [4], 4.68.

For `COc1ccc(Cn2c3c(c4cc(C)ccc4c2=O)C(=O)c2ccccc2-3)cc1`, the pIC50 is 3.81 in assay [1], 3.99 in assay [2], 3.80 in assay [3] and 3.77 in assay [4].

On to `CCOC1c2ccccc2-c2c1c1cc(C)ccc1c(=O)n2C` (stereo not drawn), for which the pIC50 is 4.05 in assay [1], 4.15 in assay [2], 4.39 in assay [3] and 4.69 in assay [4].

`Cn1c2c(c3ccccc3c1=O)C(=O)c1ccccc1-2`: the pIC50 in assay [1] was 4.63; in assay [2], 4.09; in assay [3], 4.04; in assay [4], 4.51.

With `CCOC1c2ccccc2-c2c1c1cc(C)ccc1c(=O)n2Cc1ccc(OC)cc1` (stereo not drawn), the pIC50 in assay [1] was 5.17; in assay [2] it was 5.23; in assay [3], 5.44; in assay [4] it was 5.71.

`COc1cccc2c1C(=O)c1c(O)c3c(c(O)c1C2=O)C[C@@](O)(C(=O)CO)C[C@@H]3O[C@H]1C[C@H](N)[C@H](O)[C@H](C)O1` (stereo in doubt) [DOXORUBICIN] had a pIC50 in assay [2] of 5.93.

As to `CCCOC1c2ccccc2-c2c1c1cc(C)ccc1c(=O)n2Cc1ccc(OC)cc1` (stereo not drawn), the pIC50 was 5.46 in assay [1], 5.24 in assay [2], 5.20 in assay [3] and 5.85 in assay [4]. Further, in assay [5], the result was Active.

Take `COc1ccc(Cn2c3c(c4cc(C)ccc4c2=O)C(OCC(C)C)c2ccccc2-3)cc1` (stereo not drawn): the pIC50 in assay [1] is 5.73; in assay [2], 5.79; in assay [3] it was 5.68. Further, in assay [5], the outcome was Active.

`Cc1ccc2c(=O)n(C)c3c(c2c1)C(=O)c1ccccc1-3`: the pIC50 was 4.70 in assay [1], 4.79 in assay [2], 4.77 in assay [3] and 4.84 in assay [4].

Consider `COc1ccc(Cn2c3c(c4cc(C)ccc4c2=O)C(OC(C)C)c2ccccc2-3)cc1` (stereo not drawn), for which the pIC50 in assay [1] is 5.21; in assay [2] it was 5.92; in assay [3] it was 5.61; in assay [4] it was 6.04. The result in assay [5] was Active.

On to `CC[C@@]1(O)C(=O)OCc2c1cc1n(c2=O)Cc2cc3ccccc3nc2-1` [CAMPTOTHECIN], for which the negative-log IC50 (pIC50) in assay [1] is 7.17; in assay [2], 7.62; in assay [3], 7.12; in assay [4], 7.10. Also, the result in assay [5] was Active.

Take `COc1ccc(Cn2c3c(c4cc(C)ccc4c2=O)Cc2ccccc2-3)cc1`: the pIC50 in assay [1] was 4.29; in assay [2], 4.63; in assay [3], 4.50; in assay [4], 5.05.

For the compound `COc1ccc(Cn2c3c(c4cc(C)ccc4c2=O)C(O)c2ccccc2-3)cc1` (stereo not drawn), the negative-log IC50 (pIC50) in assay [1] is 4.00; in assay [2] it was 4.15; in assay [3], 3.74; in assay [4], 4.69.

As for `CCCOC1c2ccccc2-c2c1c1cc(C)ccc1c(=O)n2C` (stereo not drawn), the negative logarithm of the IC50 (pIC50) in assay [1] was 4.39; in assay [2], 4.15; in assay [3], 4.10; in assay [4], 4.96.

Regarding `Cn1c2c(c3ccccc3c1=O)Cc1ccccc1-2`, the pIC50 in assay [1] was 4.52; in assay [2] it was 4.51; in assay [3], 3.89; in assay [4], 4.69.

As for `Cc1ccc2c(=O)n(C)c3c(c2c1)Cc1ccccc1-3`, the negative-log IC50 (pIC50) in assay [1] is 3.89; in assay [2] it was 3.58; in assay [3], 4.10; in assay [4], 4.70.

As for `CCCCCOC1c2ccccc2-c2c1c1cc(C)ccc1c(=O)n2Cc1ccc(OC)cc1` (stereo not drawn), the pIC50 is 4.95 in assay [1], 5.24 in assay [2], 4.95 in assay [3] and 5.25 in assay [4].

Regarding `COc1ccc(Cn2c3c(c4cc(C)ccc4c2=O)C(OC)c2ccccc2-3)cc1` (stereo not drawn), the negative logarithm of the IC50 (pIC50) in assay [1] was 4.99; in assay [2] it was 5.87; in assay [3], 4.82; in assay [4] it was 5.95.

In the case of `CCCCOC1c2ccccc2-c2c1c1cc(C)ccc1c(=O)n2Cc1ccc(OC)cc1` (stereo not drawn), the pIC50 is 5.49 in assay [1], 5.70 in assay [2], 5.47 in assay [3] and 5.36 in assay [4].

Take `CCCCOC1c2ccccc2-c2c1c1cc(C)ccc1c(=O)n2C` (stereo not drawn): the pIC50 in assay [1] is 3.96; in assay [2], 4.52; in assay [3] it was 4.68; in assay [4] it was 4.99.

As for `CCCCCOC1c2ccccc2-c2c1c1cc(C)ccc1c(=O)n2C` (stereo not drawn), the negative logarithm of the IC50 (pIC50) in assay [1] was 4.79; in assay [2], 4.88; in assay [3], 4.58; in assay [4], 4.66.
